Measured values published in ChEMBL document CHEMBL4406821, “Novel dual inhibitors targeting CDK4 and VEGFR2 synergistically suppressed cancer progression and angiogenesis” (Eur J Med Chem, 2019).
Activity calls are given as the source filed them. The calls are words filed in the database; no cut-off is given here.

Tests used:
[1] = system: HeLa; assay: Induction of apoptosis in human HeLa cells assessed as decrease in Ki67 expression at 40 to 80 nM incubated for 48 hrs by Western blot analysis; type: functional, cell-based
How it was run: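 Cells were treated for 48 h, washed three times with PBS, and lysed in RIPA buffer. Immunoblots used anti-Rb, anti-phospho-Rb, anti-Ki67 and anti-Bcl-2 (each 1:1000), with β-actin as loading control.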

[2] = Toxicity in NOD/SCID BALB/c mouse xenografted with human SiHa cells assessed as toxic effects in kidney at 40 mg/kg, po administered for 48 hrs by hematoxylin and eosin staining method; type: organism-based; conditions: in vivo
[3] = AUC (0 to t) in Sprague-Dawley rat at 10 mg/kg, po by HPLC-MS analysis; type: ADME, organism-based; conditions: in vivo
How it was run: (§1)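 Rats fitted with jugular vein catheters for serial blood sampling. Compound dissolved in saline with 5% (v/v) DMSO and given as a single 10 mg/kg dose iv or po after an overnight fast, n = 5 per group. Plasma isolated at once and measured by HPLC with tandem MS detection. Parameters derived by noncompartmental fitting.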

[4] = Clearance in Sprague-Dawley rat at 10 mg/kg, po by HPLC-MS analysis; type: ADME, organism-based; conditions: in vivo; how it was run: as §1
[5] = Oral bioavailability in Sprague-Dawley rat at 10 mg/kg by HPLC-MS analysis; type: ADME, organism-based; conditions: in vivo
[6] = target: Transient receptor potential cation channel subfamily M member 7 (Homo sapiens) (UniProt Q96QT4); assay: Inhibition of recombinant human CHAK1 (1180 to end residues) at 1 uM using myelin ba as substrate incubated for 40 mins in presence of [gamma-33P]-ATP by scintillation counting method relative to control
How it was run: (§2)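 Tested at a single 1 uM in an outsourced commercial kinase-profiling panel, read as percent inhibition. Each value is the mean of two independent experiments.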

[7] = target: Casein kinase 2 (Homo sapiens) (UniProt P67870+P68400+P19784+Q8NEV1); assay: Inhibition of recombinant full length human CK2 expressed in insect Sf21 cells at 1 uM using CK2 substrate peptide as substrate incubated for 40 mins in presence of [gamma-33P]-ATP by scintillation counting method relative to control
How it was run: (§3)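 Kinase panel profiling at 1 μM performed by Eurofins KinaseProfiler; percent inhibition reported as mean of two independent experiments.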

[8] = target: Death-associated protein kinase 2 (Homo sapiens) (UniProt Q9UIK4); assay: Inhibition of recombinant full length human DAPK2 at 1 uM using calmodulin as substrate incubated for 40 mins in presence of [gamma-33P]-ATP by scintillation counting method relative to control; how it was run: as §3
[9] = target: Tyrosine-protein kinase Fgr (Homo sapiens) (UniProt P09769); assay: Inhibition of recombinant human FGR (2 to end residues) at 1 uM using poly(Glu, Tyr) 4:1 as substrate incubated for 40 mins in presence of [gamma-33P]-ATP by scintillation counting method relative to control
[10] = target: Insulin-like growth factor 1 receptor (Homo sapiens) (UniProt P08069); assay: Inhibition of recombinant human IGF1R (959 to end residues) at 1 uM using KKKSPGEYVNIEFG as substrate incubated for 40 mins in presence of [gamma-33P]-ATP by scintillation counting method relative to control
[11] = target: Inhibitor of nuclear factor kappa-B kinase subunit beta (Homo sapiens) (UniProt O14920); assay: Inhibition of recombinant human full length IKKbeta at 1 uM using peptide as substrate incubated for 40 mins in presence of [gamma-33P]-ATP by scintillation counting method relative to control
Chain of Inhibitor of nuclear factor kappa-B kinase subunit beta (Homo sapiens) (O14920 whole entry, the tested form may be a part): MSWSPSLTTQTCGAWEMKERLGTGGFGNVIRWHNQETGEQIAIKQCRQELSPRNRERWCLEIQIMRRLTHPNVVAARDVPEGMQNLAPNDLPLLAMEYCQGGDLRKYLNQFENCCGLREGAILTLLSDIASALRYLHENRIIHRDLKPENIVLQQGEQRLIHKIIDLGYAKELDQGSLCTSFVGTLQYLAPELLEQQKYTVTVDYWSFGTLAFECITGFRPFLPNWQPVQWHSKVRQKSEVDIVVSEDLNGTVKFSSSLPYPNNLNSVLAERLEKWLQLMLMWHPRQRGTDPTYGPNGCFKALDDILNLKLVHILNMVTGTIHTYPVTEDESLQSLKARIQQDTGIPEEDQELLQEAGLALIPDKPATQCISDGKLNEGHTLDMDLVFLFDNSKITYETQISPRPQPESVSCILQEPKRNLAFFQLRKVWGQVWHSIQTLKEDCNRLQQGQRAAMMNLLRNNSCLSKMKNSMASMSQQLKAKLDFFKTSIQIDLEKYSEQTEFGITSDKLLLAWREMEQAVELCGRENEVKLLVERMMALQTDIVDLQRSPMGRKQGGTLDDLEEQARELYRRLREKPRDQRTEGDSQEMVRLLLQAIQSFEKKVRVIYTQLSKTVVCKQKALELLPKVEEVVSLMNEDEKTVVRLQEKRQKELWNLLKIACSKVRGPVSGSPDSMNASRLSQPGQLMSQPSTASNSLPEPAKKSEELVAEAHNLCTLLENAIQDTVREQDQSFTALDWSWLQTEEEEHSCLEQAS

[12] = target: Insulin receptor (Homo sapiens) (UniProt P06213); assay: Inhibition of recombinant human IR (1005 to 1310 residues) at 1 uM using KKKSPGEYVNIEFG as substrate incubated for 40 mins in presence of [gamma-33P]-ATP by scintillation counting method relative to control
Chain of Insulin receptor (Homo sapiens) (P06213 28-758 limits assumed): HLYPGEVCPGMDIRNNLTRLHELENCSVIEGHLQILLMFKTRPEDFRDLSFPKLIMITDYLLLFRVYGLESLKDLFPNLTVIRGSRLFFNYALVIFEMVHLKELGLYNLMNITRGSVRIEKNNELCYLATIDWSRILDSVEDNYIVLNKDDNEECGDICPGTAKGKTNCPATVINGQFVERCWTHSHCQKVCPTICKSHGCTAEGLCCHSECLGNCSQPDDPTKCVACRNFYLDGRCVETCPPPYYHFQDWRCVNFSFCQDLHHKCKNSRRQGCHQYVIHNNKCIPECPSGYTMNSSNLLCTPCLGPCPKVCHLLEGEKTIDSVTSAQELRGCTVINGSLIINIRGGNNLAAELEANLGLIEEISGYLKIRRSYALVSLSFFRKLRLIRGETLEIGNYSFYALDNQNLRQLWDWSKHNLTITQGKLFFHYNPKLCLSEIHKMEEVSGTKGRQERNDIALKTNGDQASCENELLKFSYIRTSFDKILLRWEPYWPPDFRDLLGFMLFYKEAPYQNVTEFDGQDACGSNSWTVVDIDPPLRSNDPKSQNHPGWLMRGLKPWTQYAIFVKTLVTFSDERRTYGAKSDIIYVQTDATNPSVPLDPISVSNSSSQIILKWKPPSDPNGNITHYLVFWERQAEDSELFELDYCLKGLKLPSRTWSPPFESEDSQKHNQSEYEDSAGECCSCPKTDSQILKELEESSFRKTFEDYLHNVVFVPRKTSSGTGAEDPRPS
Chain of Insulin receptor (Homo sapiens) (P06213 763-1382 limits assumed): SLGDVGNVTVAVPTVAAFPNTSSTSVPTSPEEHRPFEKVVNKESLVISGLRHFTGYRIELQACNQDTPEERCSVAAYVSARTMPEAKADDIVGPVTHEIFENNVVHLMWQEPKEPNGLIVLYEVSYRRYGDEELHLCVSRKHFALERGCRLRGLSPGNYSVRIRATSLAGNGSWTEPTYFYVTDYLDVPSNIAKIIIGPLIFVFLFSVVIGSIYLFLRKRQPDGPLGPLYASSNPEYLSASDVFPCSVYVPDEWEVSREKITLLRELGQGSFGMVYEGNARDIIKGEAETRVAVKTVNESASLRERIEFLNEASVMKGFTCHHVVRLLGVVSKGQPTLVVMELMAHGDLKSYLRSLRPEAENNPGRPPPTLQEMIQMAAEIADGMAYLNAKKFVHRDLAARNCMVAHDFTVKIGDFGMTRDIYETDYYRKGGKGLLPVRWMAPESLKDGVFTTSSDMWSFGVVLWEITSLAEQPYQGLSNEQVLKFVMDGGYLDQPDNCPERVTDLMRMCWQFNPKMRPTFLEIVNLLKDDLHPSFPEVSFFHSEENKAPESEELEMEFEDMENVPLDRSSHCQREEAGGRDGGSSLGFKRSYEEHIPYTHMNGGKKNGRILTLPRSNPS

[13] = target: Tyrosine-protein kinase Lyn (Homo sapiens) (UniProt P07948); assay: Inhibition of recombinant human full length LYN at 1 uM using poly(Glu, Tyr) 4:1 as substrate incubated for 40 mins in presence of [gamma-33P]-ATP by scintillation counting method relative to control
Chain of Tyrosine-protein kinase Lyn (Homo sapiens) (P07948 2-512 limits assumed): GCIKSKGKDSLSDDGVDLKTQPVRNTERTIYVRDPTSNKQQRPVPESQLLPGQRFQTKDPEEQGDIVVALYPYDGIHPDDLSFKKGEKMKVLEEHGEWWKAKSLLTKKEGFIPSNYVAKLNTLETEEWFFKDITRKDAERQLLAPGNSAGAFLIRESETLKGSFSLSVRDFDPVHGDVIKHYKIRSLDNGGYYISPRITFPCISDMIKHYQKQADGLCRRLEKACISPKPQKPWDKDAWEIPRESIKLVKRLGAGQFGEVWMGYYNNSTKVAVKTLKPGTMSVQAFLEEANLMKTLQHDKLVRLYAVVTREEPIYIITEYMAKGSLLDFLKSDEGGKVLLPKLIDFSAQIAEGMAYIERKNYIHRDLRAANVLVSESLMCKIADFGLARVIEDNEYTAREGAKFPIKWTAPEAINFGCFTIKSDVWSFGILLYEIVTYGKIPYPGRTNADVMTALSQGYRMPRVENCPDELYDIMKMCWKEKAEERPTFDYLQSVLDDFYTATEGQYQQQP

[14] = target: SRSF protein kinase 3 (Homo sapiens) (UniProt Q9UPE1); assay: Inhibition of recombinant human full length MSSK1 at 1 uM using ERMRPRKRQGSVRRRV as substrate incubated for 40 mins in presence of [gamma-33P]-ATP by scintillation counting method relative to control
[15] = target: Serine/threonine-protein kinase 38-like (Homo sapiens) (UniProt Q9Y2H1); assay: Inhibition of recombinant human NDR2 (83 to end residues) at 1 uM using RSRSRSRSRSRSRSR as substrate incubated for 40 mins in presence of [gamma-33P]-ATP by scintillation counting method relative to control
[16] = target: Serine/threonine-protein kinase Nek1 (Homo sapiens) (UniProt Q96PY6); assay: Inhibition of recombinant human NEK1 (1 to 505 residues) at 1 uM using RLGRDKYKTLRQIRQ as substrate incubated for 40 mins in presence of [gamma-33P]-ATP by scintillation counting method relative to control
[17] = target: Tyrosine-protein kinase SYK (Homo sapiens) (UniProt P43405); assay: Inhibition of recombinant human full length SYK at 1 uM using poly(Glu, Tyr) 4:1 as substrate incubated for 40 mins in presence of [gamma-33P]-ATP by scintillation counting method relative to control
[18] = target: Transcription initiation factor TFIID subunit 1-like (Homo sapiens) (UniProt Q8IZX4); assay: Inhibition of recombinant human TAF1L (1428 to end residues) at 1 uM using RRRFRPASPLRGPPK as substrate incubated for 40 mins in presence of [gamma-33P]-ATP by scintillation counting method relative to control; how it was run: as §2
[19] = target: Serine/threonine-protein kinase TAO2 (Homo sapiens) (UniProt Q9UL54); assay: Inhibition of recombinant human TAO2 (1 to 320 residues) at 1 uM using myelin basic protein as substrate incubated for 40 mins in presence of [gamma-33P]-ATP by scintillation counting method relative to control; how it was run: as §2
Chain of Serine/threonine-protein kinase TAO2 (Homo sapiens) (Q9UL54 whole entry, the tested form may be a part): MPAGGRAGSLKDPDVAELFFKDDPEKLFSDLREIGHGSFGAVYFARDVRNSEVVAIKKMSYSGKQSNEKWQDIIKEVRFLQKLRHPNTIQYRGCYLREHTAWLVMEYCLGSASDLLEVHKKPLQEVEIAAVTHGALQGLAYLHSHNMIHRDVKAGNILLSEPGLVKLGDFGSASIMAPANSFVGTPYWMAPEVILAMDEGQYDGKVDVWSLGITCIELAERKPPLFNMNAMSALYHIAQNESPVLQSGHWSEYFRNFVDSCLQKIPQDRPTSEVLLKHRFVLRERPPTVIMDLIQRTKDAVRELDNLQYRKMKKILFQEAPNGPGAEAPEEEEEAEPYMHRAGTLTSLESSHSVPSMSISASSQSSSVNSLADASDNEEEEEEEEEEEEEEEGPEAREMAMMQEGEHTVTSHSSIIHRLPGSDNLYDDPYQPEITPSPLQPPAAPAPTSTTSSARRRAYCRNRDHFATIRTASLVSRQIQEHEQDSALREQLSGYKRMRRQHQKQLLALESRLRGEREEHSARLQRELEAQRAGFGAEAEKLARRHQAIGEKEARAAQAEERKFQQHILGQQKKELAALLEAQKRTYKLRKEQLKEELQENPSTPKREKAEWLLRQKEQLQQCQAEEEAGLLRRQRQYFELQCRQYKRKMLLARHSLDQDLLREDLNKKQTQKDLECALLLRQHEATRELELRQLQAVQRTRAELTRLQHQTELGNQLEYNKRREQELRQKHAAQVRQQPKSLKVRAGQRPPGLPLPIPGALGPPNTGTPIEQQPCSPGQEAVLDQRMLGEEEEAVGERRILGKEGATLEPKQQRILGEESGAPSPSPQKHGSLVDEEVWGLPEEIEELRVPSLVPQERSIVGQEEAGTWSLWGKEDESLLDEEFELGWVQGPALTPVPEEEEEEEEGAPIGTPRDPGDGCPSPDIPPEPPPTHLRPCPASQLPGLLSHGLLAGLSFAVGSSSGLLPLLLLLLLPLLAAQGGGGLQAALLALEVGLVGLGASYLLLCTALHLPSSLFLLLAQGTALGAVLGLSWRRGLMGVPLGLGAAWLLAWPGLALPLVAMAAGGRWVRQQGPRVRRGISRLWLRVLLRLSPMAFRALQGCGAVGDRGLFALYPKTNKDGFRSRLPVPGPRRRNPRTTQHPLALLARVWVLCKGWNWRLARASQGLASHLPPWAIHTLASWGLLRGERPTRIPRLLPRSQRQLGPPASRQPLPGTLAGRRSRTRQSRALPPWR

[20] = target: Angiopoietin-1 receptor (Homo sapiens) (UniProt Q02763); assay: Inhibition of recombinant human TIE2 (771 to end residues) at 1 uM using EFPIYDFLPAKKK as substrate incubated for 40 mins in presence of [gamma-33P]-ATP by scintillation counting method relative to control
Chain of Angiopoietin-1 receptor (Homo sapiens) (Q02763 whole entry, the tested form may be a part): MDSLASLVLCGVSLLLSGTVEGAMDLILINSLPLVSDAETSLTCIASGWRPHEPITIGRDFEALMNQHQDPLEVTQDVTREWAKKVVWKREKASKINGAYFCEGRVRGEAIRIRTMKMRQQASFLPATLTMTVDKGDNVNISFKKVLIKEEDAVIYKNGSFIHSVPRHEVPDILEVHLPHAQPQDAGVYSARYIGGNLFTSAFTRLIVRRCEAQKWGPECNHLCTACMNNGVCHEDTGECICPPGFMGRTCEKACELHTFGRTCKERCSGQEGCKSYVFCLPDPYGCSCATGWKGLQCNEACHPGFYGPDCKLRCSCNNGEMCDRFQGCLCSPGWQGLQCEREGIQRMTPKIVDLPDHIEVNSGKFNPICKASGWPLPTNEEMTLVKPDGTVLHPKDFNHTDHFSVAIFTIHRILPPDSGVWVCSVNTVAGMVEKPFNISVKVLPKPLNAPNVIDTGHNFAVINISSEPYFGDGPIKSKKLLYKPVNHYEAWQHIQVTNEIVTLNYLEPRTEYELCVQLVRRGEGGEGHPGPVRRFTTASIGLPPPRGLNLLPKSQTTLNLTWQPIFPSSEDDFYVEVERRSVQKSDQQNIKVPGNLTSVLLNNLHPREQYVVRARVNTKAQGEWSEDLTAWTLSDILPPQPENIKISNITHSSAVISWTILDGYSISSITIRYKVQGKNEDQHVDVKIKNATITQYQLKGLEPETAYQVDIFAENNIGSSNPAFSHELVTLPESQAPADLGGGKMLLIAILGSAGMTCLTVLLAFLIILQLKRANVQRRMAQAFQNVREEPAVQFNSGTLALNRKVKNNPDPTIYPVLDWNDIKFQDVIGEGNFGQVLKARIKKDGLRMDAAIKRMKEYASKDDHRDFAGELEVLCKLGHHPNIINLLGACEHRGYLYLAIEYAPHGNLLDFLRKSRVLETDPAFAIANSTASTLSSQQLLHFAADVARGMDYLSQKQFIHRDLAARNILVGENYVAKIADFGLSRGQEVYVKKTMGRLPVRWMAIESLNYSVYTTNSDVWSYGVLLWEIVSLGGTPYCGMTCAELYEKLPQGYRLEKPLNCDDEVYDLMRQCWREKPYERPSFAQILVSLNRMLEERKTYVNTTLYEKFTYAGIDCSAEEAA

[21] = target: Serine/threonine-protein kinase WNK2 (Homo sapiens) (UniProt Q9Y3S1); assay: Inhibition of recombinant human WNK2 (166 to 489 residues) at 1 uM using myelin basic protein as substrate incubated for 40 mins in presence of [gamma-33P]-ATP by scintillation counting method relative to control
[22] = species: Homo sapiens; assay: Inhibition of recombinant human full length PI3K p110alpha/p65alpha (1 to 571 residues) at 1 uM using phosphatidylinositol 4,5-bisphosphate as substrate incubated for 40 mins in presence of [gamma-33P]-ATP by scintillation counting method relative to control
[23] = Toxicity in BALB/c mouse assessed as toxic effects in spleen at 40 mg/kg, po administered for 48 hrs by hematoxylin and eosin staining method; conditions: in vivo

Cc1ccc(NC(=O)C2(C(=O)Nc3ccc(Nc4ncc(F)c(-c5cc(F)c6nc(C)n(C(C)C)c6c5)n4)cc3)CC2)cc1
Activity [1]: Active | Activity [2]: Non-Toxic | AUC(0-t) [3]: 6000 ng·h/mL | CL/F [4]: 33.3 mL/min/kg | bioavailability [5]: 60% | inhibition [6]: 0% | inhibition [7]: 56% | inhibition [8]: 10% | inhibition [9]: 55% | inhibition [10]: 11% | inhibition [11]: 11% | inhibition [12]: 35% | inhibition [13]: 58% | inhibition [14]: 2% | inhibition [15]: 33% | inhibition [16]: 72% | inhibition [17]: 49% | inhibition [18]: 0% | inhibition [19]: 0% | inhibition [20]: 23% | inhibition [21]: 47% | inhibition [22]: 6% | Activity [23]: Non-Toxic
